From ChEMBL document CHEMBL1150130, “Activity-guided isolation of constituents of Renealmia nicolaioides with the potential to induce the phase II enzyme quinone reductase” (J Nat Prod, 2002)
Values after ≈ are worked out from the molar mass of the structure shown.

Assays:
Plasmodium falciparum = assay: Antiplasmodial activity against Plasmodium falciparum D6; type: functional, organism-based
[1] = Cytotoxicity against mouse Hepa-1c1c7 cells; type: cell-based
Outline: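 Mouse Hepa 1c1c7 hepatoma cells were cultured and assessed in the same system as the QR induction assay. IC50 was taken as the concentration causing half-maximal inhibition of cell viability.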

[2] = Chemopreventive index, ratio of IC50 for mouse Hepa-1c1c7 cells to drug level required to double specific NADPH:quinone reductase activity in mouse Hepa-1c1c7 cells; type: functional
Outline: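 Cultured mouse hepatoma Hepa 1c1c7 cells treated with extracts, fractions or pure isolates. QR induction was expressed as CD, the concentration that doubles QR specific activity. IC50 was the concentration giving half-maximal inhibition of cell viability in the same cells. Index computed as IC50/CD. Sulforaphane served as positive control.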

SMILES | IC50 (Plasmodium falciparum) [µg/mL] | IC50 [1] [µg/mL] | Ratio [2]
C=C1CC[C@@H](C(C)C)/C=C/[C@@](C)(O)CC[C@@H]1O | < 5 | – | –
C/C1=C\CC[C@](C)(O)/C=C/[C@H](C(C)C)CC1 | < 5 | – | –
COc1cc(O)c(C(=O)/C=C/c2ccccc2)c(OC)c1 [FLAVOKAWAIN B] | – | 7.2 (≈ 25.3 µM) | –
CC(C)C1=CC[C@@]2(C)[C@H](O)CC[C@](C)(O)[C@@H]2C1 [OPLODIOL] | < 5 | – | –
C[S+]([O-])CCCCN=C=S (stereo not drawn) [SULFORAPHANE] | – | 2.07 (≈ 11.7 µM) | 23.8
COc1cc(O)c2c(c1)O[C@H](c1ccccc1)CC2=O (racemic) [PINOSTROBIN] | – | > 100 | >111
